From ChEMBL document CHEMBL3425438, “Investigation of (E)-3-[4-(2-Oxo-3-aryl-chromen-4-yl)oxyphenyl]acrylic Acids as Oral Selective Estrogen Receptor Down-Regulators” (J Med Chem, 2015)

What was measured:
Estrogen receptor [1] = target: T1, Estrogen receptor (Homo sapiens, UniProt P03372); experiment: Suppression of ER alpha in human MCF7 cells after 24 hrs by immunostaining analysis; format: cell-based
T1 sequence (P03372 whole entry): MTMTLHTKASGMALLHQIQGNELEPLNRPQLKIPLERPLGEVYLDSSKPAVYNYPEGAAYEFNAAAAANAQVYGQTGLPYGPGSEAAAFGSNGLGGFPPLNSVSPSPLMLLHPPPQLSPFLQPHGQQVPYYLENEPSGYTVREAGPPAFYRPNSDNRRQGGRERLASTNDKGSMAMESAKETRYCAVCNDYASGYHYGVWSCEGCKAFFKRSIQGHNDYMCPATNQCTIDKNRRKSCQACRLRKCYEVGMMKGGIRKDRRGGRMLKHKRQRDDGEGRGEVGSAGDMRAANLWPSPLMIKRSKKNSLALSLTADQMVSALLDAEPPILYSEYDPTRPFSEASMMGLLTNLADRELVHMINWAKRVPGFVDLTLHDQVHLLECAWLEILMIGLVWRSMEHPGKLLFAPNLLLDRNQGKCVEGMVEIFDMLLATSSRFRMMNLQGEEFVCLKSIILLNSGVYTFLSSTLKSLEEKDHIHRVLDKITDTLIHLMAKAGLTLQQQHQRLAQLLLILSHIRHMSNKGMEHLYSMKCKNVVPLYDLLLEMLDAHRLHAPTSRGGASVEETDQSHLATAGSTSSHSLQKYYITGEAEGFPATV

Estrogen receptor [2] = target: T1, Estrogen receptor; experiment: Binding affinity to ER alpha (unknown origin) by LanthaScreen TR-FRET competitive binding assay
In short: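 LanthaScreen TR-FRET ERα competitive binding; 12-point half-log concentration response; TR-FRET emission ratio read on microplate reader; IC50 reported.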

[3] = Intrinsic clearance in rat hepatocytes measured per 10^6 cells; format: ADME, cell-based, Hepatocyte; conditions: read-out: CLH
[4] = Octanol-buffer partition coefficient, log D of the compound at ratio of 1:100 at pH 7.4 by shake-flask method; format: physicochemical
[5] = Dissociation constant, pKa of the compound by potentiometric analysis […] phenol; format: physicochemical
In short: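 pKa (acid and phenol) by potentiometric titration.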

[6] = Intrinsic clearance in human hepatocytes measured per 10^6 cells; format: ADME, cell-based, Hepatocyte; conditions: read-out: CLH

IC50 (Estrogen receptor [1]) [nM]	IC50 (Estrogen receptor [2]) [nM]	hepatocyte CLint [3] [µL/min/1e6 cells]	logD [4]	pKa [5]	hepatocyte CLint [6] [µL/min/1e6 cells]	Compound
10600	5800	4.4	2.5	–	–	O=C(O)/C=C/c1ccc(Cc2c(-c3ccc(OC(F)(F)F)cc3)c(=O)oc3cc(F)ccc23)cc1
2260	11	–	1.8	–	–	COc1cc(F)ccc1-c1c(Cc2ccc(/C=C/C(=O)O)cc2)c2ccc(O)cc2oc1=O
509	3.2	33	0.6	6.1	11	Cc1cc(F)ccc1-c1c(Oc2ccc(/C=C/C(=O)O)cc2)c2ccc(O)c(F)c2oc1=O
350	3.8	–	1.9	–	–	COc1ccc(-c2c(Cc3ccc(/C=C/C(=O)O)cc3)c3ccc(O)cc3oc2=O)cc1
3600	1100	23	3	–	23	COc1ccc2c(Cc3ccc(/C=C/C(=O)O)cc3)c(-c3ccc(OC(F)(F)F)cc3)c(=O)oc2c1
7	1	–	3.1	–	–	Cc1cc(OC(F)(F)F)ccc1-c1c(Cc2ccc(/C=C/C(=O)O)cc2)c2ccc(O)cc2oc1=O
5640	41	–	1.9	–	–	COc1cccc(-c2c(Cc3ccc(/C=C/C(=O)O)cc3)c3ccc(O)cc3oc2=O)c1
1710	5.9	–	2.9	–	–	O=C(O)/C=C/c1ccc(Cc2c(-c3cccc(OC(F)(F)F)c3)c(=O)oc3cc(O)ccc23)cc1
60	9.9	–	2.3	–	–	Cc1cc(F)ccc1-c1c(N(C)c2ccc(/C=C/C(=O)O)cc2)c2ccc(O)cc2oc1=O
1450	25	–	1.3	–	–	Cc1cc(F)ccc1-c1c(Nc2ccc(/C=C/C(=O)O)cc2)c2ccc(O)cc2oc1=O
3090	17	–	2.2	–	–	Cc1cccc(-c2c(Cc3ccc(/C=C/C(=O)O)cc3)c3ccc(O)cc3oc2=O)c1
531	4.6	–	2.6	–	–	O=C(O)/C=C/c1ccc(Cc2c(-c3ccc(C(F)(F)F)cc3)c(=O)oc3cc(O)ccc23)cc1
> 2150	390	16	2.2	–	< 3	Cc1cc(F)ccc1-c1c(Cc2ccc(/C=C/C(=O)O)cc2)c2ccc(C(F)F)cc2oc1=O
30	1.5	–	–	–	–	Cc1cc(Cl)ccc1-c1c(Cc2ccc(/C=C/C(=O)O)cc2)c2ccc(O)cc2oc1=O
253	50	21	–	–	20	CCOc1ccc2c(Oc3ccc(/C=C/C(=O)O)cc3)c(-c3ccc(OC(F)(F)F)cc3C)c(=O)oc2c1
506	50	3	3	–	11	Cc1cc(OC(F)(F)F)ccc1-c1c(Oc2ccc(/C=C/C(=O)O)cc2)c2ccc(C(F)F)cc2oc1=O
1380	–	18	1.7	–	10	Cc1cc(F)ccc1-c1c(Cc2ccc(/C=C/C(=O)O)cc2)c2ccc(N)cc2oc1=O
660	3	–	1.7	–	–	O=C(O)/C=C/c1ccc(Cc2c(-c3ccc(F)cc3F)c(=O)oc3cc(O)ccc23)cc1
178	2.2	–	–	–	–	O=C(O)/C=C/c1ccc(Cc2c(-c3ccc(F)cc3Cl)c(=O)oc3cc(O)ccc23)cc1
256	5.8	–	2	–	–	Cc1cc(F)ccc1-c1c(-c2ccc(/C=C/C(=O)O)cc2)c2ccc(O)cc2oc1=O
1300	360	20	2.8	–	8	O=C(O)/C=C/c1ccc(Cc2c(-c3ccc(OC(F)(F)F)cc3)c(=O)oc3ccccc23)cc1
471	3.7	–	2.4	–	–	O=C(O)/C=C/c1ccc(Cc2c(-c3ccc(Cl)cc3)c(=O)oc3cc(O)ccc23)cc1
